# Only a selection was taken, and hits are over-represented in it overall.
# bCat KO growth = primary screen for growth suppressors in beta-catenin knockout HCT116 cells (colon tumor, human); HCT116 beta-catenin knockout viability, CellTiter-Glo, 60 h; active compounds read low; viability, % at 10 µM; hit rate 1.5% among 140,000;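 active = viability at or under a set limit, the compound median less 4 SD, cut at about 6% in these data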;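 also: 0% = Hyamine 1622 control at 20 µM and 100% = untreated cell control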
# HCT116 PTEN-null = growth suppression of PTEN-null HCT116, primary screen, cell-based, CellTiter-Glo; HCT116 PTEN-null viability, 60 h; active compounds read low; hit rate 1.2% among 140,000; viability, % at 10 µM;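 active = viability at or below a set limit, 4 SD under the median of all tested compounds, cut at about 3.7% in these data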;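 also: PTEN knockout HCT116 line with beta catenin targeted HCT116 as companion control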
# PTK2B oligo ant = antagonists of Pyk2 self-association, primary screen, Q293 cells, FERM NanoBiT luminescence, HTS | active compounds read low | z-score (the deposit names both 25 µM and 10 µM) | hit rate 0.83% among 99,000 | AID 1347419, 2020;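 active = Z-score of -3 or lower, scaled per plate to the spread of control and sample wells; inactive = z-score above -3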;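 also: negative z-score means lost luminescence so less FERM oligomerization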
# Target sequence (Q14289 whole entry, looked up): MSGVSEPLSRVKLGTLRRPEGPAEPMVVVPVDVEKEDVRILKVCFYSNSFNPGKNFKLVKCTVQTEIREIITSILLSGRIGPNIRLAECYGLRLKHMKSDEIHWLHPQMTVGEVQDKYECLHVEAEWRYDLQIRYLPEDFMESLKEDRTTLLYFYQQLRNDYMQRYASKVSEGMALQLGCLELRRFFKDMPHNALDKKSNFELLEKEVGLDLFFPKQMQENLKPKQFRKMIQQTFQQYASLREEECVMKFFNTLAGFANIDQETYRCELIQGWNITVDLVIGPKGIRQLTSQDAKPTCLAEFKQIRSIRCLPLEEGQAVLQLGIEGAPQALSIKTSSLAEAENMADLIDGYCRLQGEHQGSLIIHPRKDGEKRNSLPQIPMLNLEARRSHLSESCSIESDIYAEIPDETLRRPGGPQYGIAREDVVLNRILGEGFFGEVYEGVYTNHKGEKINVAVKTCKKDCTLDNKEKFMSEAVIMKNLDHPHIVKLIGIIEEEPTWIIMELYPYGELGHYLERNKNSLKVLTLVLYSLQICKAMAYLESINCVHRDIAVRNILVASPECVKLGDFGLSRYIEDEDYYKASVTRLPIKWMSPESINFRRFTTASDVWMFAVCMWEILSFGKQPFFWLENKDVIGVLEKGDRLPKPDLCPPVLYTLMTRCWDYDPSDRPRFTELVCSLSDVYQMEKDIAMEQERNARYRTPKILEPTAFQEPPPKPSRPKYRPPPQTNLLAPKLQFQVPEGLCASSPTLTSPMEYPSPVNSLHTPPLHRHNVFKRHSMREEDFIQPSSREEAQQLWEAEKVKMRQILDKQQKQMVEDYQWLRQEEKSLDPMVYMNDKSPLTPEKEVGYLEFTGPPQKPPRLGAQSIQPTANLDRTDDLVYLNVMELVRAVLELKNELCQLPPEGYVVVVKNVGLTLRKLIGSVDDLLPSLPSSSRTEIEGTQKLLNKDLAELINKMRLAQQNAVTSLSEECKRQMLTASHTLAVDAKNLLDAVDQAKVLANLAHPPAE
# Fibroblast inh = antiproliferative effect on LL 47 fibroblasts – human, LL 47 cells, CellTiter-Glo luminescence, primary screen | viability, % at 10 µM | hit rate 1.1% among 85,000 | LL 47 human lung fibroblast viability, ATP luminescence; active compounds read low | AID 719, 2007;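 active = viability at or below 50% in the single dose screen; inactive = viability above 50%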;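 also: compound exposure lasted 72 h before the ATP readout; 100% = median luminescence of untreated cell-only wells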
#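 Test system: LL 47 human lung fibroblasts; Quantity: 1,150 cells/well; Buffer or medium: IMEM plus 15% FBS; Dosing: tenfold compound dosing solution, DMSO at 0.1%; Timing: overnight cell rest, 72 h compound treatment at 37 °C; Detection: ATP-based CellTiter-Glo luminescent readout; Read-out basis: viability percentage against median untreated-cell control; Controls: cell-only wells, no compound.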
# HUVEC inhibit = inhibitors of HUVEC proliferation, primary screen, cell-based, 384-well. CellTiter-Glo luminescence, 72 h; active compounds read low. hit rate 1.1% among 86,000. viability, % at 10 µM (by protocol);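 active = viability at or below 30%; inactive = viability above 30%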;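 also: 100% = median luminescence of DMSO-only cell control wells on each plate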
# H69AR inhibit = proliferation blockers of H69AR lung cancer cells, primary screen, cell-based, human, 86K library; H69AR lung tumor viability, ATP luminescence, 72 h; active compounds read low; viability, % at 10 µM; hit rate 6% among 85,000;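 active = viability at or below 40%; inactive = viability above 40%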;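 also: multidrug resistant small cell line overexpressing MRP-1 efflux transporter; 100% = mean luminescence of untreated control wells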
# * hit, by the source's call; . = no result given.
SMILES,bCat KO growth,HCT116 PTEN-null,PTK2B oligo ant,Fibroblast inh,HUVEC inhibit,H69AR inhibit
Cc1cnc(NC(=O)CCCc2nc3ccccc3s2)s1,15,10,-1,35*,30*,71
Cc1cc(/C=N/n2cnnc2)c(C)n1-c1ccc(OCc2ccccc2F)cc1,11,14,-0.1,84,66,48
CCCCOc1ccc(-c2c(C#N)c(N)nc(SCC(N)=O)c2C#N)cc1,26,9,-0.36,.,67,35*
CCOc1cc(/C=C2\CCC/C(=C\c3cc(Cl)c(O)c(OCC)c3)C2=O)cc(Cl)c1O,2.0*,1.7*,-3.6*,.,.,.
Cc1cccc(C)c1NC(=O)c1ccc([N+](=O)[O-])s1,29,28,.,.,.,.
C/C(=C1/C(=O)N(c2ccc([N+](=O)[O-])cc2)N=C1c1ccccc1)N(C)C,3.3*,2.2*,.,.,.,.
CC(=O)C1=C(O)C(=O)N(CCCn2ccnc2)C1c1ccc(C)cc1 (stereo unspecified),93,98,0.65,.,.,.
CCCCn1c(NC(=O)C2CCCCC2)nc2ccccc21,5.2*,9,-0.19,57,61,54
CCc1nc(N)c(C#N)c(-c2ccc(F)cc2)c1C,95,89,-0.16,105,100,92
O=C(CCn1c(=O)oc2ccccc21)N1CCN(c2ccccc2Cl)CC1,30,30,0.22,66,62,18*
Cc1cc(C)n(-c2cc(N3CCN(C(=O)c4ccccc4C)CC3)ccc2[N+](=O)[O-])n1,.,.,-0.9,.,.,.
Cc1cc(C=O)c2c(c1)C=CC1(Oc3ccccc3C(=O)N1C)O2 (stereo unspecified),57,58,.,95,80,22*
Cc1cc(NCCN2CCOCC2)n2nc(C)c(-c3ccccc3)c2n1,87,89,-0.76,90,89,27*
CN(c1ccc(Cl)cc1)c1cc(=O)n(C)c2ccccc12,63,64,-1.3,90,51,44
Cc1ccc(-c2ccc(/C=N\NC(=O)c3cc4c(ccc5ccccc54)o3)o2)cc1[N+](=O)[O-],1.2*,0.6*,0.27,.,.,.
COc1ccc(C2=Nn3c(nnc3-c3ccc(OC)cc3)SC2)cc1,16,14,-2,42*,47,22*
OCCN(CCO)Cc1csc2ccccc12,81,91,1.7,.,.,.
Cc1ccccc1-n1nnnc1SCC(N)=O,103,99,0.49,105,95,98
Cc1cc(C)c2cc(CN(CCO)C(=O)Nc3ccc(F)cc3)c(=O)[nH]c2c1,93,89,0.01,95,88,38*
Cc1[nH]nc(N=CC2=C(O)CC(C)(C)CC2=O)c1-c1ccc(Cl)cc1,91,94,-2,92,106,31*
CCCCCCC(=O)N(O)C1CC(=O)N(Cc2ccccc2)C1=O (stereo unspecified),57,64,-0.39,85,76,83
CC(=O)n1cc(C(C[N+](=O)[O-])SCCN)c2ccccc21 (stereo unspecified),77,88,1.5,24*,22*,1.6*
Cn1c(=O)n(Cc2ccc(F)cc2)c(=O)c2c1nc1n2CCCN1Cc1ccccc1,56,63,-0.18,85,94,38*
COc1ccc(S(=O)(=O)N(C)CC(=O)Nc2cccc(C(C)=O)c2)cc1Cl,81,89,0.05,93,92,87
CCSc1nnc(NC(=O)CCNS(=O)(=O)c2cc(Br)cnc2N)s1,91,105,0.12,95,88,39*
SMILES,bCat KO growth,HCT116 PTEN-null,PTK2B oligo ant,Fibroblast inh,HUVEC inhibit,H69AR inhibit
O=C(COC(=O)Cc1cccc(C(F)(F)F)c1)Nc1ccc2c(c1)OCCO2,98,103,.,.,.,.
Nc1nnnn1/N=C/c1cccc(Oc2ccccc2)c1,71,80,0.12,94,98,93
CCOc1ccc(N(CC)S(=O)(=O)c2ccc3c(c2)n(C)c(=O)c(=O)n3C)cc1,73,80,.,94,108,76
C[C@]12CC[C@@H]3c4ccc(OC(=O)c5ccccc5)cc4CC[C@H]3[C@@H]1CC[C@@H]2O,47,44,.,93,55,26*
Cc1c(C(=O)NCCC2=CCCCC2)oc2ccc(S(=O)(=O)N3CCOCC3)cc12,26,14,-1.6,62,53,10*
C=CCOc1nc2c(c(=O)n(C)c(=O)n2C)n1Cc1ccc(Cl)cc1,66,72,.,96,96,75
Cc1ccc(SCC(=O)Nc2cccc(NC(=O)c3ccco3)c2)cc1,86,81,2.3,.,.,.
COc1ccc(S(=O)(=O)N2CCN(CC(=O)Nc3ccc(C)c(F)c3)CC2)cc1,69,76,0.29,105,99,4.9*
O=c1cc(-c2ccccc2)[nH]c2[nH]n(-c3ccccc3)c(=O)c12,86,103,-3.8*,104,90,101
CCOC(=O)c1c(C)[nH]c(C(=O)OC/C(O)=C(\C#N)c2nc3ccccc3[nH]2)c1C,87,79,-1.2,112,9.2*,57
COc1ccc(-c2nnc3n2N=C(C)CS3)cc1,80,100,0.4,97,80,84
Cc1cc2cc(C=C(C#N)C#N)c(Cl)nc2cc1C,19,14,.,.,.,.
CN1CCN(CCC(=O)N2c3ccccc3Sc3ccc(C(F)(F)F)cc32)CC1,95,102,0.49,91,85,85
COc1cccc(CNCCc2c[nH]c3ccccc23)c1OCc1ccccc1,5.1*,8,.,.,.,.
O=c1/c(=C\c2cccn2-c2ccccc2)sc2nc3ccccc3n12,93,102,-1.1,100,59,28*
Cc1c(C(=O)NCc2cccnc2)oc2ccc(S(=O)(=O)N3CC(C)CC(C)C3)cc12 (stereo unspecified),94,89,.,84,61,83
C=CCOc1nc2c(c(=O)n(C)c(=O)n2C)n1Cc1ccccc1Cl,69,70,0.17,93,94,38*
O=C(OCc1cnc(Cl)s1)c1ccccc1Cl,105,112,0.51,.,.,.
Cc1ccc(-c2nn3c(C)nnc3s2)cc1NC(=O)c1ccc(-c2cccc(Cl)c2)o1,11,8,0.1,99,36,4.2*

# Source: PubChem BioAssay
